This is an account of results in ChEMBL document CHEMBL2429829, “Inhibitors of the aminoglycoside 6'-N-acetyltransferase type Ib [AAC(6')-Ib] identified by in silico molecular docking” (Bioorg Med Chem Lett, 2013).

The assay can be described thus: Inhibition of aminoglycoside 6'-N-acetyltransferase Ib (unknown origin)-mediated acetylation expressed in Escherichia coli using kanamycin A and acetyl CoA as substrate at 100 uM preincubated for 10 mins followed by enzyme addition by spectrophotometric analysis relative to control. The method in brief: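 Enzyme: thioredoxin-fused AAC(6′)-Ib, arabinose-induced in E. coli, partially purified by DEAE ion exchange. Reaction: 20 mM Tris pH 7.5, 0.2 mM DTNB, 50 μM acetyl CoA, 18 μM kanamycin A, compound at 100 μM in 10% DMSO. Mix held 10 min at room temperature before enzyme added. CoA–SH release read at 412 nm. Percent inhibition from initial velocities versus no-compound reactions; mean of three experiments.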
As for `Cc1nn(Cc2ccc(F)cc2)c(C)c1NC(=O)c1cc(-c2ccc(F)cc2)on1`, the inhibition – broadly, the relative decrease from the control value, in per cent – stood at 0%.

For the molecule `Cc1ccc(C(=O)O)cc1NC(=S)NC(=O)c1cccc2c(Br)cccc12`, the inhibition stood at 0%.

Regarding `N#Cc1cccc(Oc2ccc(-c3nc4ccccc4nc3-c3ccccc3)cc2)c1C#N`, the inhibition was determined as 0%.

As to `O=C(Nc1nccs1)c1cccc(N2C(=O)c3cccc4c([N+](=O)[O-])ccc(c34)C2=O)c1`, the inhibition was determined as 0%.

For `O=C(Nc1ccccc1)c1ccccc1/N=C/c1ccc(/C=N/c2ccccc2C(=O)Nc2ccccc2)cc1`, the inhibition turned out to be 0%.

As to `O=C(c1ccc2nc(C3CC3)oc2c1)N1CCC(CCc2ccccc2)CC1`, the inhibition is 0%.

As for `Cc1cccc(C)c1NC(=O)C(Cc1c[nH]c2ccccc12)NC(=O)Oc1ccccc1` (stereo not drawn), the inhibition was found to be 0%.

Consider `O=C1NC(=S)N(c2ccccc2)C(=O)/C1=C/c1ccc(OCc2ccccc2)cc1`, for which the inhibition is 0%.

Molecule `Cc1ccc(NC(=O)COc2ccc3c4c(c(=O)oc3c2)CCCCC4)cc1` gave an inhibition of 0%.

`Cc1ccc2nc(NC(=S)NC(=O)c3oc4ccccc4c3C)sc2c1` registered an inhibition of 0%.

Turning to `Cc1c(O)cccc1C(=O)N1CCC[C@@H]1c1nc(-c2ccccc2)no1`, the inhibition came to 0%.

In turn, `O=C1NC(=O)N(c2ccc(F)cc2)C(=O)/C1=C/c1cc(Cl)ccc1OCc1ccc(C(=O)O)cc1` returned an inhibition of 0%.

Molecule `O=C(CSc1nc2ccccc2c(=O)n1Cc1ccccc1)c1cc2ccccc2o1` displayed an inhibition of 0%.

Turning to `O=C1C(=Cc2ccco2)C(=O)N(c2ccccc2)C(=S)N1c1ccccc1`, the inhibition worked out at 0%.

Molecule `O=C1C(=Cc2ccco2)C(=O)N(c2ccccc2)C(=O)N1c1ccccc1` came in with an inhibition of 0%.

In turn, `O=C(c1ccc(N2CCCCC2)cc1)N1CCC2c3ccccc3NC2[C@@H]1c1ccccn1` (stereo partly drawn) had an inhibition of 0%.

`O=c1[nH]c(-c2cccc(OCc3ccccc3)c2)nc2sc3c(c12)CCCC3`: the inhibition was 0%.

Turning to `COc1ccc(F)cc1C(=O)C1CCCN(C(=O)c2ccc(Cn3cnnn3)cc2)C1` (stereo not drawn), the inhibition came to 0%.

In turn, `c1ccc2oc(-c3nn4c(-c5ccncc5)nnc4s3)cc2c1` returned an inhibition of 0%.

The molecule `Cc1ccc2nc(-c3ccc(Cl)c(NC(=S)NC(=O)c4ccccc4C)c3)oc2c1` yielded an inhibition of 0%.

As for `O=C1C[C@H](c2ccc3cccc(O)c3n2)c2ccc(N3CCOC3=O)cc2N1`, the inhibition was found to be 0%.

In the case of `O=C(NC1CCCc2c1cnn2-c1ccccc1F)c1ccc(-n2ccnc2)cc1` (stereo not drawn), the inhibition worked out at 15%.

The molecule `CC(C)(NC(=O)CCn1ccc(=O)[nH]c1=O)c1cccc2ccccc12` displayed an inhibition of 0%.

Regarding `O=C(Nc1ccccc1N1CCCCC1)c1cccc(-c2cc3ccccc3oc2=O)c1`, the inhibition was 0%.

`O=C(c1ccc2c3c(cccc13)CC2)[C@H]1CCCN(C(=O)c2cn3ccccc3n2)C1`: the inhibition was found to be 0%.

`Cn1c(COc2nnc(-c3ccccc3)c3ccccc23)nc2ccccc21` had an inhibition of 0%.

Molecule `COC(=O)c1ccc(N2C(=O)NC(=O)/C(=C\c3ccccc3OCc3ccc(C(=O)O)cc3)C2=O)cc1` showed an inhibition of 0%.

The molecule `Cn1c(SCC(=O)Nc2cccc3ccccc23)nnc1-c1ccc(F)cc1` returned an inhibition of 0%.

In turn, `O=C(c1cccc([N+](=O)[O-])c1)c1ccc2c(c1)C(=O)N(c1cccc(-c3nc4ccccc4o3)c1)C2=O` showed an inhibition of 0%.

In turn, `O=C1NCCN(Cc2cccc(F)c2F)[C@H]1CC(=O)N1CCc2c([nH]c3ccccc23)C1` displayed an inhibition of 0%.

`O=C(Nc1ccc(Oc2cccnc2)cc1)[C@@H]1CCCCN1Cc1ccc2c(c1)CCO2` yielded an inhibition of 0%.

In turn, `O=C1NC(=O)N(c2ccc3c(c2)OCO3)C(=O)/C1=C/c1ccc(-c2ccc(F)cc2)o1` had an inhibition of 0%.

`CN1C(=O)c2ccc(NC(=O)[C@H]3CC(=O)N(c4ccccc4)C3)cc2C1=O` showed an inhibition of 0%.

As for `O=c1oc2ccc(Br)cc2cc1C1=Nn2c(nc3ccccc3c2=O)SC1`, the inhibition came out at 0%.

Consider `O=C1C(=Cc2ccc(-c3ccccc3Cl)o2)C(=O)N(c2ccccc2)C(=S)N1c1ccccc1`, for which the inhibition is 0%.

In the case of `Cc1cc(C)c2nc(Nc3nc(C)cc(-c4ccccc4)n3)nc(C)c2c1`, the inhibition was found to be 0%.

`O=C1NC(=O)N(c2ccccc2)C(=O)/C1=C/c1cc(Cl)ccc1OCc1ccc(C(=O)O)cc1` had an inhibition of 0%.

`Cc1ccccc1Nc1nnc(-c2ccc(C(=O)NCCO)cc2)c2ccccc12`: the inhibition stood at 0%.

`Cc1ccc(N2C(=O)NC(=O)/C(=C\c3ccc(-c4ccccc4C(=O)O)o3)C2=O)cc1` had an inhibition of 0%.

With `Cc1ccc(-c2nnn(CC(=O)Nc3ccc4c(c3)OCCO4)n2)cc1`, the inhibition amounted to 0%.

In the case of `O=C(Nc1ccc2c(c1)C(=O)c1ccccc1C2=O)c1cccc([N+](=O)[O-])c1`, the inhibition is 0%.

For `O=C(O)c1ccc2c(c1Nc1cccc3c1C(=O)c1ccccc1C3=O)C(=O)c1ccccc1C2=O`, the inhibition was 0%.

In turn, `O=C(NC(=S)Nc1ccc2c3c(oc2c1)CCCC3)c1ccc2c(c1)OCO2` registered an inhibition of 0%.

As for `Cc1ccc2nc(N3C(=O)c4cccc5cccc(c45)C3=O)sc2c1`, the inhibition was found to be 0%.

Molecule `Cc1ccc2nc(C)cc(C(=O)OCC(=O)c3ccc(-c4ccccc4)cc3)c2c1` displayed an inhibition of 0%.

For the molecule `Cc1ccc(C(=O)COc2cccc(N3C(=O)[C@@H]4[C@H]5CC[C@H](C5)[C@@H]4C3=O)c2)cc1C`, the inhibition was 0%.

`CC[C@H](C1=NN2C(=N)/C(=C\c3ccc(-c4cccc(C(=O)O)c4)o3)C(=O)N=C2S1)c1ccccc1` showed an inhibition of 0%.

Regarding `Cc1ccc(NC(=O)c2ccccc2N2C(=O)[C@@H]3[C@@H]4C=C[C@@H]([C@H]5C[C@@H]45)[C@@H]3C2=O)cc1C`, the inhibition came out at 0%.

Turning to `CC(C)(C)NC(=O)c1cccc(NC(=O)c2ccc3c(c2)C(=O)N(Cc2ccncc2)C3=O)c1`, the inhibition was 0%.

`O=C(c1cc(-c2ccc3c(c2)OCO3)nc2ccccc12)N1CCN(c2ccccc2F)CC1` came in with an inhibition of 0%.

Turning to `O=C(/C=C/c1cccc2ccccc12)N1CCN(CCN2C(=O)c3cccc4cccc(c34)C2=O)CC1`, the inhibition came out at 0%.

In turn, `Cc1ccc(S(=O)(=O)Nc2cc3c(c4ccccc24)O[C@]2(C3)N(C)c3ccccc3C2(C)C)c(C)c1` had an inhibition of 0%.

Take `CCc1cc(Br)ccc1N1C(=O)[C@H]2C3c4ccccc4C(c4ccccc43)[C@@H]2C1=O`: the inhibition came out at 0%.

In turn, `O=C(NCc1ccc(-c2nc3ccccc3o2)cc1)c1cccc(-c2cc3ccccc3oc2=O)c1` returned an inhibition of 0%.

As to `Brc1ccc2nc(Nc3cccc4ccccc34)nc(-c3ccccc3)c2c1`, the inhibition was 0%.

In the case of `Cc1ccc(-c2cc(C(=O)NCc3ccc(S(N)(=O)=O)cc3)c3ccccc3n2)cc1C`, the inhibition was found to be 0%.

`Cc1ccc(N2C(=O)C[C@@H](N3CCN(c4nc5ccccc5s4)CC3)C2=O)c(C)c1`: the inhibition was determined as 0%.

Take `S=C(N/N=C1/CCCc2c1[nH]c1ccc(C3CCCCC3)cc21)Nc1ccccc1`: the inhibition came to 0%.

`Cc1ncc(CNC2CCCc3nc(-c4ccccc4)ncc32)n1C` (stereo not drawn): the inhibition was 0%.

Molecule `Cc1ccc(-c2csc(NC(=S)NC(=O)c3ccccc3Br)n2)cc1` registered an inhibition of 0%.

The molecule `Cc1ccc(S(=O)(=O)Nc2c3ccccc3c(O)c3c4c(oc23)CC(C)(C)CC4=O)cc1` came in with an inhibition of 0%.

In turn, `Cc1ccc2c(c1)CCCN2C(=O)c1cc(-c2ccc3c(c2)OCO3)nc2ccccc12` came in with an inhibition of 10%.

Turning to `COc1cccc(Nc2nc(C3(C)CC4(CC(C)OC4=O)C(=O)O3)cs2)c1` (stereo not drawn), the inhibition turned out to be 0%.

`O=C(c1cc(-c2ccccc2Cl)nc2ccccc12)N1CCN(Cc2ccc3c(c2)OCO3)CC1` yielded an inhibition of 0%.

As to `O=C(NC(=S)Nc1nc(-c2cccc3ccccc23)cs1)c1ccc2c(c1)OCCO2`, the inhibition stood at 0%.

With `O=C1C(=Cc2ccc(-c3ccccc3[N+](=O)[O-])o2)C(=O)N(c2ccccc2)C(=S)N1c1ccccc1`, the inhibition was 0%.

For `O=C(CSc1nnnn1-c1ccccc1)Nc1ccc(-c2ccc([N+](=O)[O-])cc2)cc1`, the inhibition came out at 0%.

Consider `NC(=O)c1c(NC(=O)c2cc(-c3ccc4c(c3)OCO4)nc3ccccc23)sc2c1CCCCCC2`, for which the inhibition was 0%.

The molecule `O=C1C(=Cc2ccc(-c3ccc(Cl)cc3[N+](=O)[O-])o2)C(=O)N(c2ccccc2)C(=S)N1c1ccccc1` gave an inhibition of 0%.

In turn, `O=C1c2cccc3cccc(c23)C(=O)N1CCCc1nc2sc3c(c2c(=O)[nH]1)CCCC3` showed an inhibition of 0%.

For `COc1cc(/C=C2\C(=O)NC(=S)N(c3ccccc3)C2=O)ccc1OCc1ccc(C(=O)O)cc1`, the inhibition turned out to be 0%.

Molecule `Cc1ccnc(Nc2nc(-c3ccc4ccccc4c3)cs2)c1` came in with an inhibition of 0%.

Regarding `Cc1c(C(=O)Nc2ccc3c(c2)Cc2ccccc2-3)cccc1[N+](=O)[O-]`, the inhibition was 0%.

On to `Cc1nc(N/N=C/c2ccc(OC(=O)c3cccnc3)cc2)c2c3c(sc2n1)CCCC3`, for which the inhibition came out at 0%.

`Cc1cccc(C)c1NC(=O)COc1ccc2c3c(c(=O)oc2c1)CCCCC3` displayed an inhibition of 0%.

For `CCc1ccc(-c2nc3ccccc3c(C(=O)Nc3ccc(C(=O)N4CCCC4)cc3)c2C)cc1`, the inhibition worked out at 0%.

For the molecule `O=C(OCc1ccc(S(=O)(=O)c2ccccc2)cc1)c1ccc2c(c1)-c1ccccc1C2=O`, the inhibition was determined as 0%.

`O=C1[C@@H]2[C@H](C(=O)N1/N=C/c1ccccc1OCc1ccc(Cl)cc1)[C@@H]1C=C[C@H]2C1` displayed an inhibition of 12%.
